Screening results deposited in PubChem by several laboratories.
Hits are enriched below; roughly 2.5% of the tested compounds scored in any of these assays.
TRPC6 inh – inhibitors of mouse TRPC6 channel | Q61143 | HEK293-TRPC6, membrane potential dye, ACh-evoked depolarization; stronger effect = lower value | B-score at 10 µM | 310,000 compounds, 1.1% hits | AID 2553;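 active = B-score under library mean minus 3 SD, initial fluorescence not abnormally high, positive integrated signal ratio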;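 also: B-score derived from integrated fluorescence ratio over the kinetic read; more negative B-score means stronger inhibition of depolarization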
TRPC4 act – activators of mouse TRPC4 channel | Q9QUQ5 | HEK293 TRPC4beta/mu-opioid, Fluo4 calcium fluorescence; stronger effect = higher value | B-score at 10 µM | 310,000 compounds, 0.49% hits;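 active = B-score above 5 SD of library B-scores, and initial fluorescence ratio not above library mean plus 5 SD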;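 also: positive B-score marks a calcium rise read as TRPC4 activation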
Target sequence (Q9QUQ5 whole entry, looked up): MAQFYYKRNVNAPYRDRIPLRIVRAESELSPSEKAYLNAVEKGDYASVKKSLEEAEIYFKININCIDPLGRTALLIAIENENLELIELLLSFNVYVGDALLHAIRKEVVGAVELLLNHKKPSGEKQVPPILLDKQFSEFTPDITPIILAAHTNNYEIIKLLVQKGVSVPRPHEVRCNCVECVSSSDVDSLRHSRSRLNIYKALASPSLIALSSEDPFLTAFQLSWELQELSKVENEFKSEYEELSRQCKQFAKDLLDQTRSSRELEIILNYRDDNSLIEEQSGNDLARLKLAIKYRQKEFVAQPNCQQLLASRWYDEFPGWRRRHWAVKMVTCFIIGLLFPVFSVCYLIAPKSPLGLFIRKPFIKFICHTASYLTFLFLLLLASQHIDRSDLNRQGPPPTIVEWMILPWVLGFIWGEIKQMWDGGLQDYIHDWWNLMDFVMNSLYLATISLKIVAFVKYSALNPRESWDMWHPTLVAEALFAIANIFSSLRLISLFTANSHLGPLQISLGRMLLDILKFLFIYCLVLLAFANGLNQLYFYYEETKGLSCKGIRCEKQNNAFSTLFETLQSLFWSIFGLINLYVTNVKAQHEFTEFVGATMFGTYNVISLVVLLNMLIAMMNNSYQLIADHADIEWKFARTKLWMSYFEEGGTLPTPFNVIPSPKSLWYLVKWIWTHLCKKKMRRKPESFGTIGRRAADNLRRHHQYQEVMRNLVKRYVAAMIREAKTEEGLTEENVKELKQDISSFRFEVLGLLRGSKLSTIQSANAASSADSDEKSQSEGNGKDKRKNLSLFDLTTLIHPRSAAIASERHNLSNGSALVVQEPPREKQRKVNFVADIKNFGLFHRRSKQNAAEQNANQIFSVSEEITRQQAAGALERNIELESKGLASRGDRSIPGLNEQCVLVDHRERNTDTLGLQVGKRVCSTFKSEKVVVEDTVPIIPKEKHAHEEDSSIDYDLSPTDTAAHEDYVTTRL
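Assay system: HEK293 cells stably co-expressing mouse TRPC4beta and mu-opioid receptor / Timing: Fluo4 dye loading 45 min at room temperature, 110 s recording / Signal: Fluo4 calcium-sensitive dye fluorescence, kinetic, 1 Hz baseline / Read-out: integrated baseline-normalised fluorescence ratio, converted to per-well B score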
TRPC4 PAM – allosteric potentiators of mouse TRPC4 channel. Q9QUQ5. HEK293 TRPC4beta/mu-opioid, DAMGO EC20, Fluo-4 Ca2+ flux; stronger effect = higher value. B-score at 10 µM. 310,000 compounds, 0.42% hits. AID 2227;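 active = B-score of calcium response area above 5 SD of library B-scores, with initial fluorescence ratio within 5 SD of library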
TRPC4 inh – blocks the mouse TRPC4 cation channel | HEK293 TRPC4beta/mu-opioid, DAMGO-evoked Fluo4 calcium flux; stronger effect = lower value | B-score at 10 µM | 300,000 compounds, 0.39% hits;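 active = B-score over 3 SD under the library average, no early fluorescence shift, positive overall ratio signal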
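Material: HEK293 cells with stable TRPC4beta plus mu-opioid receptor expression; probe or stimulus: DAMGO in two steps, submaximal then maximal; technique: Fluo4 calcium fluorescence by kinetic imaging, 5 s 1 Hz baseline; measure: integrated fluorescence ratio relative to baseline, converted to per-well B score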
Pemphigus Ab inh – inhibitors of pemphigus antibody binding to human desmoglein-3. P32926. DSG3-coupled beads, scFv-anti-DSG3-GFP binding, flow cytometry; stronger effect = lower value. 310,000 compounds, 0.48% hits. binding (percent of control), % at 10 µM;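 active = binding more than 3 SD below its plate's average and above zero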
TRPC6 act – activates the mouse TRPC6 cation channel; Q61143; HEK293-TRPC6 membrane potential dye fluorescence; stronger effect = higher value; 310,000 compounds, 0.13% hits; B-score at 10 µM; AID 2550;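 active = B-score of the integrated fluorescence ratio above library mean plus 3 SD, and starting fluorescence ratio within library mean plus 5 SD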;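 also: higher score means more depolarization so channel activation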
Of the large screens only hits and unclear results are named; the others gave an inactive call.

Cc1onc(-c2ccccc2Cl)c1C(=O)O/N=C(\N)c1ccc([N+](=O)[O-])o1	none (no result: Pemphigus Ab inh)
COC(=O)[C@@]12CCCCN1[C@H](c1ccc(-c3cccc(Cl)c3)c(OC)c1)[C@H]1C(=O)N(C)C(=O)[C@H]12	TRPC4 PAM 25
COc1cccc(CN=C2Nc3ccccc3CS2)c1	none
COC(=O)c1cccc(N2CCCC2=O)c1	none
Cc1nn(-c2ccccc2)c(Cl)c1CN(C(=O)CCl)c1cccc2ccccc12	TRPC4 inh -7
COc1ccc(CN(CCN(C)C)Cc2ccccc2)c(OC)c1	Pemphigus Ab inh 78.3
N=C(N)SCc1cn2ccccc2n1	TRPC4 PAM 16
COc1ccc(/C=C/C(=O)NC(=S)NNC(=O)c2c(-c3ccccc3)noc2C)cc1	none
COCCCN=Cc1c(C)[nH]n(-c2ccc(Br)cc2Br)c1=O	none
Cc1ccc(Cl)cc1N1CCN(C(=O)Cn2ncn3cccc3c2=O)CC1	none
NC(=O)c1ccc(NC(=O)COC(=O)/C=C/c2ccc(Br)o2)cc1	none (no result: TRPC6 inh, TRPC4 act, TRPC4 PAM, TRPC4 inh, TRPC6 act)
CCn1c(-c2ccccc2)csc1=Nc1ccc(O)cc1	TRPC4 inh -5
CCc1cc2c(SCC(=O)N(C)C3CCS(=O)(=O)C3)ncnc2s1 (configuration not stated)	TRPC4 PAM 28
CC(=O)c1ccc(N2CCN(C(=O)CCCn3c(=O)[nH]c4ccccc4c3=O)CC2)cc1	none
CN(C)C(CNC(=O)CCNC(=O)c1ccc(Br)cc1)c1ccco1 (configuration not stated)	none
CCN1CCN(C(=O)N(CC(=O)Nc2ccc(C(N)=O)cc2)S(=O)(=O)c2ccc(C)cc2)CC1	TRPC4 inh -6
COCCNCC(=O)N1c2ccccc2Sc2ccccc21	none
O=C(CCl)N1CCN2C(=O)c3ccccc3C12c1ccc(Cl)cc1 (configuration not stated)	none
O=[N+]([O-])c1cc(C(F)(F)F)ccc1N1CCN(S(=O)(=O)c2ccc3c(c2)CCCC3)CC1	none
O=C(O)C1Nc2c(O)cc(Cl)c([N+](=O)[O-])c2C2C=CCC12 (configuration not stated)	Pemphigus Ab inh 65.7
O=[N+]([O-])c1ccc(CN2CCN(c3nc4ccccc4s3)CC2)cc1	TRPC4 PAM 19
O=C(CCN1CCCCC1)Nc1cccc(Cl)c1	none
Cc1cccc(OCCCCc2c(C)n[nH]c2C)c1C	TRPC4 inh -8
COc1ccc(NC(=O)COC(=O)CCc2ccccc2)c(OC)c1	Pemphigus Ab inh 48
CCc1nn(CC(=O)N2CCN(c3ccc(OC)cc3)CC2)c(=O)c2cc3occc3n12	none
O=C(c1cc2cc(Br)cc(Br)c2oc1=O)N1CCCC1	TRPC4 PAM 17 (no result: Pemphigus Ab inh)
COc1ccc(C)cc1NC(=O)CN1C(=O)COc2ccc(S(=O)(=O)N3CCC(C)CC3)cc21	none
O=C1NN(c2cccc(Br)c2)C(=O)/C1=C/c1ccc(-c2cc([N+](=O)[O-])ccc2O)o1	Pemphigus Ab inh 82
CC(=O)C1=C(C)NC(SCC(=O)c2ccc(Cl)cc2Cl)=C(C#N)C1c1ccco1 (configuration not stated)	Pemphigus Ab inh 76.8
Cc1cccc(OCC(O)Cn2c(=N)n(CCN3CCCCC3)c3ccccc32)c1 (configuration not stated)	none
CCCNS(=O)(=O)c1cc(Br)cc2c1N(C(=O)CC)CC2	none
CCOC(=O)c1c(NC(=O)CSc2nc3nc(C)cc(C)n3n2)sc(CC)c1C	none
CCC(=O)Nc1ccc(C(=O)n2ccc(C)n2)cc1	none
FC(F)Oc1ccc(NC(=S)NNc2ccnc3cc(Cl)ccc23)cc1	none
Cn1nc(-c2ccc(Cl)cc2)c2cc(C(=O)NCC3CCCO3)sc21 (configuration not stated)	none
COc1ccc(NC(=O)CN(c2ccc(OC)cc2)S(=O)(=O)c2c(C)nn(C)c2C)cc1	Pemphigus Ab inh -9.2
COc1ccc(CNC(=O)COC(=O)c2cc(C)oc2C)cc1	none (no result: TRPC6 inh, TRPC4 act, TRPC4 PAM, TRPC4 inh, TRPC6 act)
COc1ccc(Br)cc1CN1CCCC(C(=O)N2CCCCC2)C1 (configuration not stated)	none (no result: Pemphigus Ab inh)
CCC(=O)N(C)CCc1cc2c(c(OC)c1/C=N/NC(=O)c1ccc(Br)cc1)OCO2	TRPC4 inh -7
COc1ccc(C(CNC(=O)c2cccc(NS(=O)(=O)c3ccccc3)c2)N(C)C)cc1 (configuration not stated)	TRPC4 act 53, TRPC4 inh -6 (no result: Pemphigus Ab inh)
CC1=CCC2C(=O)N(c3ccc(C)c(Br)c3)C(=O)C2C1 (configuration not stated)	Pemphigus Ab inh 48.1
Fc1ccc(-[n+]2nc(Nc3ccccc3)sc2-c2c(Cl)cccc2Cl)cc1	TRPC4 act 55
CN(C)C(CNC(C(=O)Nc1ccc([N+](=O)[O-])cc1Br)c1ccccc1)c1ccccc1 (configuration not stated)	TRPC4 act 74
O=C(COC(=O)c1ccc(S(=O)(=O)N2CCOCC2)cc1)NCc1ccco1	none (no result: TRPC6 inh, TRPC4 act, TRPC4 PAM, TRPC4 inh, TRPC6 act)
Cc1ccccc1C(=O)c1cccn1CC(=O)NCCCN1CC(C)CC(C)C1 (configuration not stated)	none
O=S(=O)(c1cc(-c2nnc(-c3ccc(Br)cc3)o2)ccc1Br)N1CCCCCC1	Pemphigus Ab inh 74
COc1ccc(C(=O)NCc2nnc(SCC(=O)Nc3nc4ccccc4s3)o2)cc1	Pemphigus Ab inh 85
C/C=C\C=C/C(=O)Nc1cccc(C2=NOC3(C2)C[C@@H](C(N)=O)N(C(=O)C2(C)CC2)C3)c1 (some centres not stated)	Pemphigus Ab inh 91
Cc1cn(-c2cc(NC(=O)c3ccc(C)c(NC(=O)c4cccc(-c5cn[nH]c(=O)c5)c4)c3)cc(C(F)(F)F)c2)cn1	none
CCOC(=O)[C@H]1[C@H]2COc3ccc(Br)cc3[C@@H]2N2C(=O)CN(Cc3ccco3)C(=O)[C@@]12C	none (no result: TRPC6 inh, TRPC4 act, TRPC4 PAM, TRPC4 inh, TRPC6 act)
CN(C)CCC(O)(c1ccccc1)c1ccccc1	none
Cc1[nH]c2ccccc2c1C(=O)CN1C(=O)NC(C)(c2ccc(Cl)cc2Cl)C1=O (configuration not stated)	TRPC4 PAM 20
CN1CCN(CC(=O)N2c3ccccc3C(=O)Nc3cccnc32)CC1	TRPC6 inh -6 (no result: Pemphigus Ab inh)
CCN(CC)S(=O)(=O)c1cccc(C(=O)NCC(c2ccccc2)N(C)C)c1 (configuration not stated)	TRPC4 act 79
CCOc1ccc(S(=O)(=O)Nc2cccc(C(=O)NCC(c3ccccc3)N(C)C)c2)cc1 (configuration not stated)	TRPC4 act 198
c1ccc(CCNc2ncnc3sccc23)nc1	TRPC4 act 51
Cc1ccc(NC(=O)CNC2CCCCC2)cc1Cl	none
CC1=C(C(=O)OC(C)C)[C@@H](c2ccc(C)o2)NC(=O)N1	none
Cc1csc(C(=O)O)c1NC(=O)c1cccc([N+](=O)[O-])c1	Pemphigus Ab inh 43
